These results are taken from ChEMBL document CHEMBL3120051, “Synthesis of novel 1,2-benzothiazine 1,1-dioxide-3-ethanone oxime N-aryl acetamide ether derivatives as potent anti-inflammatory agents and inhibitors of monocyte-to-macrophage transformation” (Eur J Med Chem, 2014).

Molecules are shown by their SMILES. Activity calls are given as the source filed them. The calls are words filed in the database; no cut-off is given here.

In data set [1] the test system is THP-1. Put plainly: Antiinflammatory activity in human THP1 cells assessed as inhibition of PMA-induced TNF-alpha secretion incubated for 2 hrs prior to PMA challenge measured after 48 hrs by ELISA. It is filed as functional, cell-based. In outline: (§1)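 Seeded at 2×10^5/ml, THP-1 cells were pretreated 2 h with 5, 10 and 20 µM, then stimulated with 100 nM PMA. Supernatants were taken after 48 h and assayed by ELISA kit, read at 450 nm corrected at 570 nm, and quantified against standard curves (pg/ml). Percent inhibition was calculated versus control. IC50 is the predicted 50%-inhibition concentration, mean ± SD of three independent experiments.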

Data set [2] deals with THP-1. Put plainly: Antiinflammatory activity in human THP1 cells assessed as inhibition of PMA-induced IL-8 secretion incubated for 2 hrs prior to PMA challenge measured after 48 hrs by ELISA. It is filed as functional, cell-based. In outline: as §1
Data set [3] in a line: Cytotoxicity against human THP1 cells assessed as cell viability at 20 uM after 72 hrs by trypan blue dye exclusion assay. It is filed as cell-based. To be noted: THP-1 cells, read-out: Activity. In outline:
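THP-1 cells were seeded at 2×10^5 cells/ml in triplicate and exposed to 20 µM for 72 h. Cells were then harvested, resuspended in 0.4% trypan blue, and percent viable cells counted on an automated cell counter chamber.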

Data set [4] deals with THP-1. Put plainly: Antiinflammatory activity in human THP1 cells assessed as inhibition of PMA-induced MCP-1 secretion incubated for 2 hrs prior to PMA challenge measured after 72 hrs by ELISA. In kind it is functional, cell-based. Put shortly: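 THP-1 monocytes, 2×10^5/ml, received 5, 10 and 20 µM for 2 h before 100 nM PMA. Supernatant MCP-1 was measured by ELISA kit 72 h after PMA, with absorbance at 450 nm corrected at 570 nm and standard-curve quantitation. Percent inhibition is relative to control. IC50 is the predicted 50%-inhibition concentration, mean ± SD of three independent experiments.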

The test system of data set [5] is THP-1. Put plainly: Antiinflammatory activity in human THP1 cells assessed as inhibition of PMA-induced LOX-1 expression at 10 uM incubated for 2 hrs prior to PMA challenge measured after 36 hrs by RT-PCR analysis. In kind it is functional, cell-based. Put shortly:
(§2)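 THP-1 monocytes (ATCC; RPMI 1640, 10% FBS, 37 °C, 5% CO2) pretreated 2 h, then 100 nM PMA for 36 h. Total RNA extracted in TRIzol, cDNA made, and LOX-1 and CD-36 transcripts measured by RT-PCR with gene-specific primers; GAPDH served as loading control.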

The subject of data set [6] is THP-1. Put plainly: Antiinflammatory activity in human THP1 cells assessed as inhibition of PMA-induced CD-36 expression at 10 uM incubated for 2 hrs prior to PMA challenge measured after 36 hrs by RT-PCR analysis. It is filed as functional, cell-based. Put shortly: as §2
Data set [7] concerns the target Matrix metalloproteinase-9 (Homo sapiens) (UniProt P14780). Put plainly: Inhibition of MMP-9 in human THP1 cells assessed as inhibition of PMA-induced monocyte to macrophage transformation at 10 uM incubated for 2 hrs prior to PMA challenge measured after 48 hrs by gelation zymography. It is filed as cell-based. To be noted: THP-1. Put shortly:
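THP-1 monocytes were pretreated 2 h at 10 µM, then stimulated with 100 nM PMA for 48 h. Conditioned medium was run without reducing agent on 10% SDS-PAGE containing 0.1% gelatin. Gels were renatured 30 min in 0.25% Triton X-100 and developed overnight at room temperature in Tris/CaCl2/Brij 35 buffer.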

Data set [8] has as its system THP-1. Put plainly: Antiinflammatory activity in human THP1 cells assessed as inhibition of PMA-induced increase in mitochondrial number at 10 uM incubated for 2 hrs prior to PMA challenge measured after 48 hrs by confocal microscopy. In kind it is functional, cell-based. Put shortly:
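Cells were treated in cover-glass-bottom dishes: 10 µM for 2 h, then 100 nM PMA. After 48 h they were stained 1 h with 200 nM MitoTracker CMXRos in HBSS and counterstained with DAPI. Confocal imaging used rhodamine and DAPI filters, with five fields of view, and gentle washes between steps.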

Data set [9] concerns THP-1. Put plainly: Antiinflammatory activity in human THP1 cells assessed as inhibition of PMA-induced increase in cell adherence at 10 uM incubated for 2 hrs prior to PMA challenge measured after 48 hrs by light microscopy. It is filed as functional, cell-based. Put shortly:
(§3)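 After 2 h pretreatment at 10 µM and 100 nM PMA for 48 h, THP-1 cultures had medium removed and were washed twice with warm DPBS. Phase-contrast light microscopy images were then used to assess adherence and monocyte/macrophage transformation.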

The subject of data set [10] is THP-1. Put plainly: Antiinflammatory activity in human THP1 cells assessed as inhibition of PMA-induced increase in cell size at 10 uM incubated for 2 hrs prior to PMA challenge measured after 48 hrs by light microscopy. In kind it is functional, cell-based. Put shortly:
as §3

Matrix metalloproteinase-9 (Homo sapiens), sequence (P14780 whole entry): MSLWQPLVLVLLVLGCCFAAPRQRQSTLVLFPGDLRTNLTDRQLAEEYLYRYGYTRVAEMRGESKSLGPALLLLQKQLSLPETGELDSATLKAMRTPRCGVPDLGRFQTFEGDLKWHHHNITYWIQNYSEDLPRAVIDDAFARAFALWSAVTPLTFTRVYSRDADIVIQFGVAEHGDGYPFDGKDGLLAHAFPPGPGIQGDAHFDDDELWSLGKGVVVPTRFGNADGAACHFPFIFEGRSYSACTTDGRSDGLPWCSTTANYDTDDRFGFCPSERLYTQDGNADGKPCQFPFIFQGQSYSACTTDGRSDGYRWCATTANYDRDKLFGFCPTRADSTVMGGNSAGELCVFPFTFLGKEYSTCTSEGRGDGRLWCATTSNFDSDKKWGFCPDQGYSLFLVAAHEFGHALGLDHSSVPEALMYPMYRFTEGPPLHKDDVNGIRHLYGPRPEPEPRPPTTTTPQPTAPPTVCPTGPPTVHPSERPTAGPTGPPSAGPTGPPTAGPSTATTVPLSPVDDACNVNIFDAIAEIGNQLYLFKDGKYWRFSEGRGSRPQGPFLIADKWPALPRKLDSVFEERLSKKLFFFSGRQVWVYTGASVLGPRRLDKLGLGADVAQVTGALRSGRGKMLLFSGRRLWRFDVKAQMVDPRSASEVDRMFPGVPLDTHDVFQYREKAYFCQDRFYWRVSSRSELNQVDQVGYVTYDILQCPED

On to `CCOC1=C(/C(C)=N/OCC(=O)Nc2ccc(F)c(Cl)c2)N(C)S(=O)(=O)c2ccccc21`, for which the IC50 in data set [1], in data set [2] and in [4] was above 20 µM in each case. The viability at 72 h, 20 µM in [3] stood at 97.5%.

With `C/C(=N\OCC(=O)Nc1ccccc1)C1=C(O)c2ccccc2S(=O)(=O)N1C`, the half-inhibitory concentration (IC50) in data set [1], in data set [2] and in [4] was above 20 µM each time. Further, the viability at 72 h, 20 µM in data set [3] amounted to 94.1%.

With `CCOC1=C(/C(C)=N/OCC(=O)Nc2ccc(OC)cc2)N(C)S(=O)(=O)c2ccccc21`, the IC50 in data set [1], in data set [2] and in data set [4] was above 20 µM each time. Moreover, in data set [3], the viability at 72 h, 20 µM came to 94.2%.

On to `CCOC1=C(/C(C)=N/OCC(=O)Nc2ccc(Cl)c(C(F)(F)F)c2)N(C)S(=O)(=O)c2ccccc21`, for which the IC50 in data set [1], in [2] and in [4] was above 20 µM each time. Besides, the viability at 72 h, 20 µM in data set [3] worked out at 90.2%.

Regarding `CCOC1=C(/C(C)=N/OCC(=O)Nc2cccc(OC)c2)N(C)S(=O)(=O)c2ccccc21`, the concentration for half-maximal inhibition (IC50) in data set [1], in [2] and in [4] was above 20 µM in each case. For the same compound, the viability at 72 h, 20 µM in data set [3] came to 96.2%.

As for `C/C(=N\OCC(=O)Nc1ccc(C(F)(F)F)cc1)C1=C(O)c2ccccc2S(=O)(=O)N1C`, the inhibition entry in [5], in data set [6], in [7], in data set [8], in data set [9] and in [10] was “Active” in each case. In addition, the IC50 was 12.1 µM in data set [1], above 20 µM in [2] and 4 µM in data set [4]. For the same compound, the viability at 72 h, 20 µM in data set [3] turned out to be 93%.

Take `CN1C(C(=O)Nc2ccccn2)=C(O)c2ccccc2S1(=O)=O` [PIROXICAM]: in [1], the IC50 was above 20 µM.

Take `CCOC1=C(/C(C)=N/OCC(=O)Nc2ccc(C(F)(F)F)cc2)N(C)S(=O)(=O)c2ccccc21`: the IC50 in data set [1] is above 20 µM; in data set [2] it was 16.7 µM; in data set [4] it was 5.7 µM. The viability at 72 h, 20 µM in [3] was found to be 93%.

For `C/C(=N\OCC(=O)Nc1ccc(F)c(Cl)c1)C1=C(O)c2ccccc2S(=O)(=O)N1C`, the IC50 in [1], in [2] and in data set [4] was above 20 µM throughout. For the same compound, the viability at 72 h, 20 µM in data set [3] was determined as 95.1%.

For the compound `CCOC1=C(/C(C)=N/OCC(=O)Nc2ccccc2)N(C)S(=O)(=O)c2ccccc21`, the half-inhibitory concentration (IC50) in data set [1], in data set [2] and in data set [4] was above 20 µM in each case. In [3], the viability at 72 h, 20 µM is 93%.

With `COc1cccc(NC(=O)CO/N=C(\C)C2=C(O)c3ccccc3S(=O)(=O)N2C)c1`, the IC50 in data set [1], in data set [2] and in data set [4] was above 20 µM throughout. Further, the viability at 72 h, 20 µM in [3] amounted to 92.5%.

`CCOC1=C(/C(C)=N/OCC(=O)Nc2cccc(F)c2)N(C)S(=O)(=O)c2ccccc21`: the IC50 in data set [1], in [2] and in data set [4] was above 20 µM in each case. For the same compound, the viability at 72 h, 20 µM in data set [3] worked out at 92%.

Turning to `C/C(=N\OCC(=O)Nc1c(F)cccc1F)C1=C(O)c2ccccc2S(=O)(=O)N1C`, the concentration for half-maximal inhibition (IC50) in data set [1], in data set [2] and in data set [4] was above 20 µM each time. The viability at 72 h, 20 µM in data set [3] worked out at 92.2%.

As to `C/C(=N\OCC(=O)Nc1ccc(Cl)c(C(F)(F)F)c1)C1=C(O)c2ccccc2S(=O)(=O)N1C`, the inhibition entry in data set [5], in data set [6], in [8], in data set [9] and in [10] was “Active” throughout. Besides, the inhibition in data set [7] is 75%. Further, the 50% inhibitory concentration (IC50) in data set [1] was 6 µM; in data set [2] it was above 20 µM; in [4], 2.5 µM. For the same compound, the viability at 72 h, 20 µM in data set [3] turned out to be 91.2%.

Regarding `CCc1ccc(CCOc2ccc(CC3SC(=O)NC3=O)cc2)nc1` (stereo not drawn) [PIOGLITAZONE], the concentration for half-maximal inhibition (IC50) in data set [4] turned out to be 18.6 µM.

As for `C/C(=N\OCC(=O)Nc1cccc(F)c1)C1=C(O)c2ccccc2S(=O)(=O)N1C`, the IC50 is above 20 µM in [1], above 20 µM in data set [2] and 9.4 µM in data set [4]. Further, the viability at 72 h, 20 µM in data set [3] came to 95.5%.

Take `CCOC1=C(/C(C)=N/OCC(=O)Nc2c(F)cccc2F)N(C)S(=O)(=O)c2ccccc21`: the half-maximal inhibitory concentration (IC50) in data set [1], in data set [2] and in [4] was above 20 µM in each case. Besides, the viability at 72 h, 20 µM in [3] is 92.3%.

Take `COc1ccc(NC(=O)CO/N=C(\C)C2=C(O)c3ccccc3S(=O)(=O)N2C)cc1`: the IC50 in data set [1], in [2] and in data set [4] was above 20 µM in each case. Further, the viability at 72 h, 20 µM in data set [3] amounted to 97.5%.
